Each structure is given as a SMILES string. Residue numbers refer to the chain shown, from its start.
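Further: active if original authors judged signal statistically different from baseline.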

The first assay has as its target T1, OR5M11 (Homo sapiens) (UniProt Q96RB7).
T1 sequence (whole entry): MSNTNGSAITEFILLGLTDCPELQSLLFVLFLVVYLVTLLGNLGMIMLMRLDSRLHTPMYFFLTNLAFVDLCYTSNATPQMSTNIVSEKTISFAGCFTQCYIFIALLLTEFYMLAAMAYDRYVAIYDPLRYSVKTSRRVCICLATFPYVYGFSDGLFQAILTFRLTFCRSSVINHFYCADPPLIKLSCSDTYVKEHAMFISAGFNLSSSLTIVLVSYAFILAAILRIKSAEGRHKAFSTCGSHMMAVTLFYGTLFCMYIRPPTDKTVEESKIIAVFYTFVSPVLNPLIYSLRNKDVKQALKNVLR
The settings on record: stereoisomer not certain. The gist of the method: (§1)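 Whether a receptor–molecule pair is responsive (active) rests on the original authors' judgment that its measured signal was statistically different from baseline. Pairs without that judgment are non-responsive (inactive). Sources used varied assay methods, commonly transient luciferase assays in mammalian cell lines.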
With `CC1=C(O)C(=O)C(C)O1` (configuration not stated), the “odorant receptor agonist call” value is “inactive”.

For `CC1CCCCCCCCCCCCC(=O)C1` (configuration not stated), the “odorant receptor agonist call” value was “inactive”.

On to `CCCCCC(S)C(C)CO` (configuration not stated), for which the “odorant receptor agonist call” value was “inactive”.

`CCC(S)C(C)CO` (configuration not stated): the “odorant receptor agonist call” value was “inactive”.

`CCCCCC(=O)C(C)C(C)=O` (configuration not stated): the “odorant receptor agonist call” value is “inactive”.

Turning to `CC(CO)CS` (configuration not stated), the “odorant receptor agonist call” value was “inactive”.

For `CC(=O)c1c(C)c([N+](=O)[O-])c(C(C)(C)C)c([N+](=O)[O-])c1C`, the “odorant receptor agonist call” value was “inactive”.

Take `CC1=C(O)C(=O)OC1C` (configuration not stated): the “odorant receptor agonist call” value is “inactive”.

On to `CCCCCCC=CCCC=O`, for which the “odorant receptor agonist call” value is “inactive”.

Regarding `Cc1cnc(C)c(C)n1`, the “odorant receptor agonist call” value is “inactive”.

Regarding `CC1=NC(C)C(C)S1` (configuration not stated), the “odorant receptor agonist call” value was “inactive”.

For the compound `CCCC(S)CCOC(C)=O` (configuration not stated), the “odorant receptor agonist call” value was “inactive”.

Regarding `CCC1OC(=O)C(O)=C1C` (configuration not stated), the “odorant receptor agonist call” value was “inactive”.

With `CCC1OC(C)=C(O)C1=O` (configuration not stated), the “odorant receptor agonist call” value was “inactive”.

On to `CCCCC(S)C(C)CO` (configuration not stated), for which the “odorant receptor agonist call” value is “active”.

In another assay the target is T2, OR5M3 (Homo sapiens) (UniProt Q8NGP4).
T2 sequence (whole entry): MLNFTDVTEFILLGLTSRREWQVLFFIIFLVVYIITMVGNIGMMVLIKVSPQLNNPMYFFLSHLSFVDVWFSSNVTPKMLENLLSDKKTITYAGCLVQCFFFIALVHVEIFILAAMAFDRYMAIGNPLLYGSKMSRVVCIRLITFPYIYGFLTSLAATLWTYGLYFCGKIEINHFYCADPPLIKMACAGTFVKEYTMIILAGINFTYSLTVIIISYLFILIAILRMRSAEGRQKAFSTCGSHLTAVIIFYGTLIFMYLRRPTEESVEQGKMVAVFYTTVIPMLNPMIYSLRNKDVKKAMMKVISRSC
The conditions noted are these: stereoisomer not certain. The gist of the method:
as §1
For the compound `CC(=O)c1cnccn1`, the “odorant receptor agonist call” value was “inactive”.

With `CC1=C(O)C(=O)C(C)O1` (configuration not stated), the “odorant receptor agonist call” value is “active”.

Turning to `CC1CCCCCCCCCCCCC(=O)C1` (configuration not stated), the “odorant receptor agonist call” value is “inactive”.

For `CCc1ncc(C)nc1CC`, the “odorant receptor agonist call” value was “inactive”.

Take `CCCCCC(S)C(C)CO` (configuration not stated): the “odorant receptor agonist call” value was “inactive”.

Consider `CCC(S)C(C)CO` (configuration not stated), for which the “odorant receptor agonist call” value was “inactive”.

Turning to `CCCCCC(=O)C(C)C(C)=O` (configuration not stated), the “odorant receptor agonist call” value is “inactive”.

Consider `CC(CO)CS` (configuration not stated), for which the “odorant receptor agonist call” value is “inactive”.

`COc1nccnc1C(C)C`: the “odorant receptor agonist call” value is “inactive”.

`CC(=O)c1c(C)c([N+](=O)[O-])c(C(C)(C)C)c([N+](=O)[O-])c1C`: the “odorant receptor agonist call” value was “inactive”.

Regarding `CC1=C(O)C(=O)OC1C` (configuration not stated), the “odorant receptor agonist call” value was “inactive”.

As to `CCCCCCC=CCCC=O`, the “odorant receptor agonist call” value was “inactive”.

`Cc1cnc(C)c(C)n1`: the “odorant receptor agonist call” value was “inactive”.

Consider `CC1=NC(C)C(C)S1` (configuration not stated), for which the “odorant receptor agonist call” value was “inactive”.

Take `CCCC(S)CCOC(C)=O` (configuration not stated): the “odorant receptor agonist call” value was “inactive”.

For `COc1nccnc1CC(C)C`, the “odorant receptor agonist call” value was “inactive”.

`CCC1OC(=O)C(O)=C1C` (configuration not stated): the “odorant receptor agonist call” value was “inactive”.

As to `CCC1OC(C)=C(O)C1=O` (configuration not stated), the “odorant receptor agonist call” value is “active”.

On to `CCCCC(S)C(C)CO` (configuration not stated), for which the “odorant receptor agonist call” value is “inactive”.

For the next assay, the system named is T3, OR5M3 N3Y A156T.
T3 sequence (whole entry): T2 sequence (whole entry) with N3Y, A156T
The conditions noted are these: stereoisomer not certain. A digest of the protocol:
as §1
Regarding `CC1=C(O)C(=O)C(C)O1` (configuration not stated), the “odorant receptor agonist call” value is “inactive”.

For `CC1=C(O)C(=O)OC1C` (configuration not stated), the “odorant receptor agonist call” value was “inactive”.

In the case of `CCCCCCC=CCCC=O`, the “odorant receptor agonist call” value is “inactive”.

With `Cc1cnc(C)c(C)n1`, the “odorant receptor agonist call” value was “inactive”.

For the compound `CC1=NC(C)C(C)S1` (configuration not stated), the “odorant receptor agonist call” value was “inactive”.

`CCCC(S)CCOC(C)=O` (configuration not stated): the “odorant receptor agonist call” value is “inactive”.

For `CCC1OC(=O)C(O)=C1C` (configuration not stated), the “odorant receptor agonist call” value is “inactive”.

With `CCC1OC(C)=C(O)C1=O` (configuration not stated), the “odorant receptor agonist call” value was “inactive”.

For the origin of these results see the M2OR odorant receptor database.
